Data published in ChEMBL document CHEMBL3259693, “Multitarget drug discovery for tuberculosis and other infectious diseases” (J Med Chem, 2014).
Values after ≈ are worked out from the molar mass of the structure shown. Active and inactive are the calls of the source. The rule behind the calls is not given here.

Assays:
[1] = test system: Mycolicibacterium smegmatis; experiment: Disruption of membrane potential in Mycobacterium smegmatis by DisC3(5) probe-based fluorescence spectrophotometry; type: functional, organism-based
Plasmodium falciparum = experiment: Antimicrobial activity against Plasmodium falciparum 3D7 by intraerythrocytic assay; type: functional, organism-based
[2] = test system: Mycolicibacterium smegmatis; experiment: microbe, parasite or virus in culture; type: functional; conditions: ATCC 700084
[3] = Inhibition of Escherichia coli N-terminal strep-tagged MenA expressed in Escherichia coli C43 (DE3) assessed as demethylmenaquinone-3 formation after 30 mins by HPLC analysis
Escherichia coli [4] = experiment: Induction of collapse in deltapH in Escherichia coli inverted membrane vesicles by 31P NMR spectroscopy; type: functional, organism-based
[5] = test system: Mycolicibacterium smegmatis; experiment: Inhibition of respiration in Mycobacterium smegmatis after 5 mins by methylene blue reduction assay in presence of NADH; type: functional, organism-based
[6] = test system: Mycobacterium tuberculosis; experiment: microbe, parasite or virus in culture; type: functional; conditions: ATCC 27294
MCF7 = experiment: Cytotoxicity against human MCF7 cells assessed as growth inhibition by MTT assay; type: cell-based
Bacillus subtilis = experiment: Antimicrobial activity against Bacillus subtilis subsp. subtilis ATCC 6051 after 12 to 16 hrs by microbroth dilution method; type: functional, organism-based
Saccharomyces cerevisiae = experiment: Antimicrobial activity against Saccharomyces cerevisiae ATCC 208352 after 48 hrs by microbroth dilution method; type: functional, organism-based; conditions: ATCC 208352, 48 h
Staphylococcus aureus = experiment: Antimicrobial activity against methicillin-resistant Staphylococcus aureus USA300; type: functional
Escherichia coli [7] = experiment: microbe, parasite or virus in culture; type: functional, organism-based; conditions: ATCC 29425, 3 h
Candida albicans = experiment: Antimicrobial activity against Candida albicans CAI-4; type: functional, organism-based
[8] = test system: Mycolicibacterium smegmatis; experiment: Antimicrobial activity against Mycobacterium smegmatis after 10 hrs; type: functional
[9] = test system: Mycobacterium tuberculosis; experiment: Antimicrobial activity against Mycobacterium tuberculosis after 7 to 21 days by microdilution method; type: functional
[10] = test system: Mycolicibacterium smegmatis; conditions: at 40 to 120 µM
[11] = Inhibition of Mycobacterium smegmatis MenA; design: species or system Mycolicibacterium smegmatis
Escherichia coli [12] = experiment: Ratio of IC50 for Escherichia coli ATCC 29425 in presence of 10% fetal bovine serum to IC50 for Escherichia coli ATCC 29425; type: functional
How it was run: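 E. coli broth microdilution in LB. Culture was grown to OD600 ~0.4, diluted 500-fold, and exposed to compound from 0.3 mM, 2× serially diluted to 292 nM. Plates ran 3 h at 37 °C with or without 10% FBS. Viability was read by MTT at 570 nm, and IC50 was obtained by non-linear regression.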

Squalene synthase = molecular target: T1, Squalene synthase (Homo sapiens, UniProt P37268); experiment: Inhibition of human SQS
T1 sequence (P37268 whole entry): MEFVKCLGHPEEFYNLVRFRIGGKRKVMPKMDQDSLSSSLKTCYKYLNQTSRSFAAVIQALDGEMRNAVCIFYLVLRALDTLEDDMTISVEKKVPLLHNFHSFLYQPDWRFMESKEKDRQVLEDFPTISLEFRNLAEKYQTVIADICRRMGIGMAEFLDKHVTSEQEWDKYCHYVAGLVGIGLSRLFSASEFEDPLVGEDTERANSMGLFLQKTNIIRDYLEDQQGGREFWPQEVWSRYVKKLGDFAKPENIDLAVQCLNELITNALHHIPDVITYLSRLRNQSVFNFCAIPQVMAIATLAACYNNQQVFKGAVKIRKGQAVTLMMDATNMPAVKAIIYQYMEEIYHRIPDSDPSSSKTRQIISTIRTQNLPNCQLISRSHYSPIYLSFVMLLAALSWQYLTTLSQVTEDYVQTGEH

[13] = molecular target: T2, 4,4'-diapophytoene synthase (Staphylococcus aureus, UniProt A9JQL9); experiment: Inhibition of Staphylococcus aureus CrtM
T2 sequence (A9JQL9 whole entry): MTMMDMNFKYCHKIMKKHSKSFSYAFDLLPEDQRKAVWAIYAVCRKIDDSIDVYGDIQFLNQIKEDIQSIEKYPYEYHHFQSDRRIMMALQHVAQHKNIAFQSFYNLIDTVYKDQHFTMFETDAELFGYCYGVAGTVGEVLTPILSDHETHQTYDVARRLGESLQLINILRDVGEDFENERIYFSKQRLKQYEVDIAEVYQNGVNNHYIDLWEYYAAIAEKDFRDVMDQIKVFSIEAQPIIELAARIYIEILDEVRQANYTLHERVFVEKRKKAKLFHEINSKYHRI

[14] = Therapeutic index, ratio of IC50 for human MCF7 cells to IC50 for Plasmodium falciparum 3D7; type: cell-based; conditions: MCF7 cells versus Plasmodium falciparum 3D7, read-out: Ratio IC50
[15] = Therapeutic index, ratio of IC50 for human MCF7 cells to MIC for Mycobacterium tuberculosis ATCC 27294; type: cell-based; conditions: MCF7 cells versus Mycobacterium tuberculosis ATCC 27294, read-out: TI
[16] = Inhibition of Mycobacterium smegmatis MenG using radiolabeled S-adenosylmethionine as substrate after 1 hr by liquid scintillation counting analysis; design: species or system Mycolicibacterium smegmatis
[17] = test system: Mycolicibacterium smegmatis; experiment: Induction of collapse in deltapH in Mycobacterium smegmatis inverted membrane vesicles at 30 to 150 uM by 31P NMR spectroscopy; type: functional

| Structure (SMILES) | IC50 [1] | IC50 (Plasmodium falciparum) | MIC [2] | IC50 [3] | IC50 (Escherichia coli [4]) | IC50 [5] | MIC [6] | IC50 (MCF7) | IC50 (Bacillus subtilis) | IC50 (Saccharomyces cerevisiae) | MIC (Staphylococcus aureus) | IC50 (Escherichia coli [7]) | IC50 (Candida albicans) | other results |
| --- | --- | --- | --- | --- | --- | --- | --- | --- | --- | --- | --- | --- | --- | --- |
| CC(C)=CCC/C(C)=C/CNC(=O)COC1C2CC3CC(C2)CC1C3 (stereo unspecified) | 150 µM | 18 µM | 18 µM (≈ 6.22 µg/mL) | 5.8 µM | 12 µM | 330 µM | 2.2 µM (≈ 0.76 µg/mL) | 35 µM | – | – | – | – | – | – |
| CC(C)=CCC/C(C)=C/CNCCCOC1C2CC3CC(C2)CC1C3 (stereo unspecified) | 50 µM | 2.4 µM | 18 µM (≈ 6.22 µg/mL) | 1.9 µM | 1.1 µM | 4.8 µM | 4.6 µM (≈ 1.59 µg/mL) | 9.8 µM | 8.7 µM | 7.8 µM | 23 µM (≈ 7.95 µg/mL) | 6.7 µM | 19 µM | – |
| CC[C@@H](CO)NCCN[C@@H](CC)CO [ETHAMBUTOL] | – | – | – | – | – | – | – | – | – | – | – | – | – | MIC [8]: 4.9 µM (≈ 1 µg/mL); MIC [9]: 9.8 µM (≈ 2 µg/mL) |
| CC(C)=CCC/C(C)=C/CNCCOC1C2CC3CC(C2)CC1C3 (stereo unspecified) | 31 µM | 2.4 µM | 4.8 µM (≈ 1.59 µg/mL) | 0.4 µM | 0.8 µM | 0.5 µM | 0.06 µM (≈ 0.0199 µg/mL) | 30 µM | 48 µM | 5.4 µM | 24 µM (≈ 7.96 µg/mL) | 8.5 µM | 36 µM | inhibition [10]: Active; IC50 [11]: 4 µM; Ratio IC50 (Escherichia coli [12]): 1.6; IC50 (Squalene synthase): 100 µM; IC50 [13]: 100 µM; selectivity ratio [14]: 40; selectivity ratio [15]: 900; IC50 [16]: 15 µM |
| CC(C)=CCC/C(C)=C/CNCCO[C@@H]1C[C@@H]2CC[C@@]1(C)C2(C)C | 44 µM | – | 4.8 µM (≈ 1.6 µg/mL) | 3.2 µM | 0.8 µM | 0.3 µM | 0.15 µM (≈ 0.05 µg/mL) | 3.9 µM | 5.4 µM | 2.7 µM | 24 µM (≈ 8.01 µg/mL) | 36 µM | 19 µM | EC50 [1]: 15 µg/mL (≈ 45 µM); IC50 [11]: 8 µM; Ratio IC50 (Escherichia coli [12]): 1.6; Activity [17]: Active; IC50 [16]: 5.7 µM |
| CC(C)=CCC/C(C)=C/C[N+](C)(C)CCOC1C2CC3CC(C2)CC1C3 (stereo unspecified) | 51 µM | 0.16 µM | 24 µM | 1 µM | 18 µM | 0.5 µM | 1.6 µM | 6.5 µM | 8.6 µM | 31 µM | 16 µM | 76 µM | 37 µM | – |
| CC(C)[C@@H]1NC(=O)[C@H](C)OC(=O)[C@@H](C(C)C)NC(=O)[C@@H](C(C)C)OC(=O)[C@H](C(C)C)NC(=O)[C@H](C)OC(=O)[C@@H](C(C)C)NC(=O)[C@@H](C(C)C)OC(=O)[C@H](C(C)C)NC(=O)[C@H](C)OC(=O)[C@@H](C(C)C)NC(=O)[C@@H](C(C)C)OC1=O | – | – | – | – | – | – | – | – | – | – | – | – | – | Activity [17]: inactive |
| CO[C@@H]1C[C@@H](C[C@H]2CC[C@H](C)[C@H]([C@@H](C)C(=O)O)O2)O[C@]2(O[C@](C)([C@H]3CC[C@@](C)([C@@H]4O[C@@H]([C@H]5O[C@@](O)(CO)[C@H](C)C[C@@H]5C)C[C@@H]4C)O3)C[C@H]2C)[C@@H]1C | – | – | – | – | – | – | – | – | – | – | – | – | – | Activity [17]: Active |
| CC(C)=CCC/C(C)=C/COCC(=O)NC1C2CC3CC(C2)CC1C3 (stereo unspecified) | 150 µM | 11 µM | 72 µM (≈ 24.9 µg/mL) | 16 µM | 7.4 µM | 280 µM | 34 µM (≈ 11.7 µg/mL) | 27 µM | 49 µM | – | – | – | – | – |
| CC(C)=CCC/C(C)=C/CNCCOc1cccc2ccccc12 | 130 µM | – | 37 µM (≈ 12 µg/mL) | 3.3 µM | 7.1 µM | 140 µM | 19 µM (≈ 6.15 µg/mL) | 22 µM | 7.4 µM | 11 µM | 25 µM (≈ 8.09 µg/mL) | 46 µM | 37 µM | – |
| CC(C)=CCC/C(C)=C/CNCCOc1ccccc1 | – | 51 µM | 44 µM (≈ 12 µg/mL) | 4.6 µM | – | 2500 µM | 23 µM (≈ 6.29 µg/mL) | 23 µM | 62 µM | 11 µM | 117 µM (≈ 32 µg/mL) | 220 µM | 74 µM | – |
| CC(C)=CCC/C(C)=C/COCCOC1C2CC3CC(C2)CC1C3 (stereo unspecified) | 150 µM | 24 µM | 150 µM (≈ 49.9 µg/mL) | 4.2 µM | 15 µM | 600 µM | – | 220 µM | – | – | – | – | – | – |
| CC(C)=CCC/C(C)=C/CNCCOC(C)(C)C | 150 µM | 13 µM | 198 µM (≈ 50.2 µg/mL) | 4.6 µM | 4.7 µM | 9500 µM | 24 µM (≈ 6.08 µg/mL) | 178 µM | – | 174 µM | – | – | – | – |
| N#CC(C#N)=NNc1cccc(Cl)c1 | – | – | – | – | – | – | – | – | – | – | – | – | – | Activity [17]: Active |
| CC(C)=CCC/C(C)=C/COCCNC1C2CC3CC(C2)CC1C3 (stereo unspecified) | 78 µM | 2.8 µM | 19 µM (≈ 6.3 µg/mL) | 1.8 µM | 1 µM | 36 µM | 0.57 µM (≈ 0.189 µg/mL) | 338 µM | – | – | – | 13 µM | – | IC50 (Squalene synthase): 100 µM; IC50 [13]: 100 µM |
